From PubChem
In the library only some 3% were active in any assay of this set; here they are far more common.
Apaf1 inhib = blocks human Apaf-1 apoptosome activity; O14727; reconstituted apoptosome caspase-3 activity, DEVD-Rh110 fluorescence; inhibition, % at 20 µM; actives 0.71% (n = 330,000); active = inhibition of at least 40% at 20 µM;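 note: plate controls were DMSO wells for no effect and DEVD-CHO caspase inhibitor wells for full effect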
Target sequence (O14727 whole entry, looked up): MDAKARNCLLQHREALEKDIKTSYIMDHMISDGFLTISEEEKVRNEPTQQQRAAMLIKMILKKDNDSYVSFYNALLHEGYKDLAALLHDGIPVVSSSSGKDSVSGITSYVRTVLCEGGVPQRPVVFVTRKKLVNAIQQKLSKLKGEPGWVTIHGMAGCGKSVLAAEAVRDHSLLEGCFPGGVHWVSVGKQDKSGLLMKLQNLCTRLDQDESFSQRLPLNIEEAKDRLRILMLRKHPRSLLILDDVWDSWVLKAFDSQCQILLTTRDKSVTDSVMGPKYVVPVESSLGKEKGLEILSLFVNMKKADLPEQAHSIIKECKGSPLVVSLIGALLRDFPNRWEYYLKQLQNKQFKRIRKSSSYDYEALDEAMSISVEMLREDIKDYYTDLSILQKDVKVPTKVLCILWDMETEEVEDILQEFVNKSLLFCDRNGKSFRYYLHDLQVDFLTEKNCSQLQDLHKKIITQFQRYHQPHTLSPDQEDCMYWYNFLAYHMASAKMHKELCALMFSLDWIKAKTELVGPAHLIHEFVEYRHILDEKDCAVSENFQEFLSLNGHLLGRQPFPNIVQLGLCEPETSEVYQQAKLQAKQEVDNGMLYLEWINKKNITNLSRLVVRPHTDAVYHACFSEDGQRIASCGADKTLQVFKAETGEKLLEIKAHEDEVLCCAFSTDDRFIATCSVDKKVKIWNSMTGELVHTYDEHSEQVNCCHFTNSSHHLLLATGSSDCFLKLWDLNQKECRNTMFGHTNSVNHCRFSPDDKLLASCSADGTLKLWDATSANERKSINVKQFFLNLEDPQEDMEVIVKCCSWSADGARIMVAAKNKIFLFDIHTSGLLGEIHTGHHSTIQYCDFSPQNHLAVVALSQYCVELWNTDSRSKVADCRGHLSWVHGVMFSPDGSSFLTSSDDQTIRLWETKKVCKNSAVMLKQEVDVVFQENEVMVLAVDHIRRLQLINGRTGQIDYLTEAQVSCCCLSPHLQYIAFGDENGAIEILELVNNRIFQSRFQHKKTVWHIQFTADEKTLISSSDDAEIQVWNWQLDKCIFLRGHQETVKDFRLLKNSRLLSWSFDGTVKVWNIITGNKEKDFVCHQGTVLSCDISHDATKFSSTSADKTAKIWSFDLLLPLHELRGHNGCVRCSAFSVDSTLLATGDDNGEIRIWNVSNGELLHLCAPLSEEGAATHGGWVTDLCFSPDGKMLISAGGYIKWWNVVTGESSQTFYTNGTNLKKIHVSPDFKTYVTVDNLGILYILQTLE
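Assay system – apoptosome proteins · Medium – Hepes buffer, pH 7.5 · Also added – cytochrome c with DEVD-Rh110 · Timing – 30 min compound preincubation, 50 min activation, room temperature · Detection – Rh110 fluorescence, excitation 480 nm, emission 540 nm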
Exocytosis inh = blocks lytic granule exocytosis | AID 651702 | actives 0.66% (n = 360,000) | inhibition, % at 10 µM | TALL-104 LAMP-1 surface exposure, flow cytometry; cells stimulated with thapsigargin and PMA;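 active = inhibition above about 55%, limit read from the data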
iPSC survival up = hiPSC single-cell survival enhancement. ATPlite luminescence; 100% = ROCK inhibitor wells, 0% = DMSO. survival enhancement, % at 20 µM. actives 0.044% (n = 360,000). AID 602274; in the data active = survival enhancement above about 18%;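 note: cells exposed to compounds for 16 hours before the ATP read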
MPTP block = permeability transition pore inhibition; actives 1.4% (n = 360,000); AID 602449; isolated mouse mitochondria, Ca2+ swelling absorbance, 30 min; inhibition, % at 10 µM;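 active = inhibition of 50% or more, scaled per plate between neutral and stimulator controls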;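 note: 0% = DMSO wells given calcium and 100% = 1 mM EGTA wells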
UBC13 polyUb = blocks human UBC13 polyubiquitin chain formation; P61088; TR-FRET; inhibition, % at 20 µM; actives 0.47% (n = 330,000); AID 485273; in the data active = inhibition above about 45%, passing the limit was not always enough
MIN6 prolif = inducers of beta-cell replication in MIN6 cells; AID 2380; proliferation, % at 10 µM; MIN6 cells proliferation, ATPlite luminescence, 48 h; cells starved in 0.2% serum; 100% = growth in 10% serum; actives 0.29% (n = 330,000);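 active = compounds whose signal lies at least 3.5 SD above the mean of all wells on their plate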;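 note: 0% = DMSO-treated cells in low-serum medium and 100% = 10% serum control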
Granule exo CP1 = lytic granule exocytosis inhibition; shares compounds with Exocytosis inh; TALL-104 cells, LAMP-1 externalization, flow cytometry; stimulated with PMA plus thapsigargin; inhibition, % at 10 µM; actives 11% (n = 1,500); AID 651954; in the data active = inhibition above about 60%;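 note: 0% = stimulated vehicle wells and 100% = unstimulated wells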
Active calls of the source: *.

Results for COc1ccc(CNC(=O)C2CCN(C(=O)c3csc(Nc4ccc(C)cc4)n3)CC2)cc1 ?
Apaf1 inhib: 12.7; Exocytosis inh: 57.7*; iPSC survival up: 0.3; MPTP block: 0.6; UBC13 polyUb: 5.8; MIN6 prolif: -4.0; Granule exo CP1: -3.3

What do the screens show for `CCOC(=O)c1ccc(NC(=O)c2ccc(CN3CCc4ccccc4C3)cc2)cc1`?
Apaf1 inhib: 27.9; Exocytosis inh: 70.3*; iPSC survival up: -0.4; MPTP block: 0.0; UBC13 polyUb: -4.3; MIN6 prolif: -3.1; Granule exo CP1: -12.1

Results for CCC1Nc2ncnc(N3CCN(c4ccccc4)CC3)c2N(Cc2ccc(C)cc2)C1=O (stereo not drawn) ?
Apaf1 inhib: 25.1; Exocytosis inh: -17.2; iPSC survival up: -0.1; MPTP block: 0.0; UBC13 polyUb: 5.7; MIN6 prolif: -6.1

What do the screens show for `CC(Nc1nc(N2CCNCC2)nc2ccccc12)c1ccccc1` (stereo not drawn)?
Apaf1 inhib: 1.0; Exocytosis inh: 86.9*; iPSC survival up: -0.9; MPTP block: -2.0; UBC13 polyUb: -5.0; MIN6 prolif: -6.4; Granule exo CP1: 78.8*

How did CCOC(=O)CSc1nnc(-c2ccco2)n1-c1ccc(C)cc1 do in these assays?
Apaf1 inhib: 0.4; Exocytosis inh: 0.1; iPSC survival up: 3.2; MPTP block: -0.4; UBC13 polyUb: 6.2; MIN6 prolif: 1.7

What do the screens show for `CCN(Cc1ccc(OC)c(COC)c1)CC1CCCN(CCc2cccc(F)c2)C1` (stereo not drawn)?
Apaf1 inhib: 10.2; Exocytosis inh: 67.9*; iPSC survival up: -0.5; MPTP block: 1.3; UBC13 polyUb: -3.8; MIN6 prolif: -4.5; Granule exo CP1: -11.7

Results for O=C(CNCc1ccccc1)Nc1ccc(F)cc1 ?
Apaf1 inhib: 8.4; Exocytosis inh: -0.7; iPSC survival up: 0.9; MPTP block: 2.4; UBC13 polyUb: -10.1; MIN6 prolif: 2.4

Results for COc1cc(Cl)c(CN2CCCC(CO)(Cc3ccccc3F)C2)cc1OC (stereo not drawn) ?
Apaf1 inhib: 8.8; Exocytosis inh: 65.5*; iPSC survival up: -0.4; MPTP block: 5.5; UBC13 polyUb: 0.3; MIN6 prolif: -1.5; Granule exo CP1: -12.8

Results for NNc1ccc2c(C(F)(F)F)cc(C(F)(F)F)nc2n1 ?
Apaf1 inhib: 9.2; Exocytosis inh: 4.6; iPSC survival up: 0.8; MPTP block: -0.4; UBC13 polyUb: 6.3; MIN6 prolif: 0.4

What do the screens show for `Cc1ccc(S(=O)(=O)N2CCOCC2)cc1NC(=O)CN1CCN(C)CC1`?
Apaf1 inhib: -4.3; Exocytosis inh: 4.6; iPSC survival up: -0.5; MPTP block: -0.6; UBC13 polyUb: 7.1; MIN6 prolif: 4.2

What do the screens show for `CC(C)c1ccc(NC(=O)[C@H](NC(=O)[C@@H]2Cc3ccccc3CN2)c2ccccc2)cc1`?
Apaf1 inhib: 18.2; Exocytosis inh: 59.4*; iPSC survival up: -0.4; MPTP block: 4.7; UBC13 polyUb: 9.3; MIN6 prolif: -6.7; Granule exo CP1: -10.0

What do the screens show for `CCOC(=O)C1=C(COC(=O)c2cccc(Br)c2)NC(=O)NC1C` (stereo not drawn)?
Apaf1 inhib: -0.9; Exocytosis inh: 8.7; iPSC survival up: -0.3; MPTP block: -1.3; UBC13 polyUb: 0.7; MIN6 prolif: -3.2

What do the screens show for `COC(=O)C(Cc1c[nH]c2ccccc12)NC(=O)C(=O)c1c[nH]c2ccccc12` (stereo not drawn)?
Apaf1 inhib: -15.3; Exocytosis inh: 59.0*; iPSC survival up: 0.0; MPTP block: -0.9; UBC13 polyUb: 6.6; MIN6 prolif: -2.8; Granule exo CP1: -11.7

Results for Cc1ccc(-c2nn(-c3ccccc3)cc2CN(Cc2ccccc2)C(=O)c2ccco2)o1 ?
Apaf1 inhib: 29.6; Exocytosis inh: 107.7*; iPSC survival up: 2.8; MPTP block: 1.7; UBC13 polyUb: -0.7; MIN6 prolif: -6.1; Granule exo CP1: 103.9*

Results for Cc1ccc(CCNS(=O)(=O)c2cc3c(cc2Cl)NC(=O)CO3)cc1 ?
Apaf1 inhib: 13.0; Exocytosis inh: 1.8; iPSC survival up: -2.9; MPTP block: 0.8; UBC13 polyUb: 4.1; MIN6 prolif: -1.3

How did Cc1cc(C)c2nc(C)cc(N/N=C/c3ccc(O)cc3)c2c1 do in these assays?
Apaf1 inhib: 31.0; Exocytosis inh: 86.8*; iPSC survival up: -0.8; MPTP block: 7.3; UBC13 polyUb: inconclusive; MIN6 prolif: -5.7; Granule exo CP1: 101.2*

How did CC1(C(=O)Nc2ccc3c(c2)OCCO3)CCN1C(=O)Cc1ccc(-c2ccccc2)cc1 (stereo not drawn) do in these assays?
Exocytosis inh: -4.1; iPSC survival up: -0.2; MPTP block: 1.4

How did NC(=O)SCC(=O)Nc1ccc(Cl)cc1 do in these assays?
Apaf1 inhib: 8.4; Exocytosis inh: 77.9*; iPSC survival up: 9.8; MPTP block: -9.9; UBC13 polyUb: 24.1; MIN6 prolif: -6.5; Granule exo CP1: -6.3

What do the screens show for `CN(Cc1ccccc1O)CC1CCCN(CCc2ccc(Cl)cc2)C1` (stereo not drawn)?
Apaf1 inhib: 10.6; Exocytosis inh: 68.6*; iPSC survival up: -0.5; MPTP block: 2.6; UBC13 polyUb: 9.6; MIN6 prolif: -4.9; Granule exo CP1: -11.7

Results for CCN(Cc1ccccc1OC)CC1CCCN(CCc2cccc(OC)c2)C1 (stereo not drawn) ?
Apaf1 inhib: -10.4; Exocytosis inh: 63.0*; iPSC survival up: -0.6; MPTP block: 1.4; UBC13 polyUb: 10.0; MIN6 prolif: -2.6; Granule exo CP1: -10.7

What do the screens show for `COc1cc(CNC(C)c2ccccc2)cc(Br)c1OCc1ccccc1` (stereo not drawn)?
Apaf1 inhib: 13.7; Exocytosis inh: 87.7*; iPSC survival up: 0.5; MPTP block: 9.6; UBC13 polyUb: 17.9; MIN6 prolif: -4.6; Granule exo CP1: -1.4

Results for Cc1ccc(S(=O)(=O)n2ccc3c(OCCOCCSCC(NC(=O)OC(C)(C)C)C(=O)O)cccc32)cc1 (stereo not drawn) ?
Apaf1 inhib: 27.1; Exocytosis inh: -14.8; iPSC survival up: -0.1; MPTP block: 1.2; UBC13 polyUb: -18.8; MIN6 prolif: -2.2

Results for COc1cccc(-c2csc(NC(=O)Nc3ccccc3)n2)c1 ?
Apaf1 inhib: 22.4; Exocytosis inh: 87.7*; iPSC survival up: -0.4; MPTP block: 10.8; UBC13 polyUb: 5.6; MIN6 prolif: -3.7; Granule exo CP1: -3.2

Results for COc1cccc(OCc2cc(C(=O)NC3CCOCC3)no2)c1 ?
Apaf1 inhib: -7.6; Exocytosis inh: -3.1; iPSC survival up: -0.4; MPTP block: -0.2; UBC13 polyUb: 10.7; MIN6 prolif: 1.0

What do the screens show for `COC(=O)[C@H](Cc1c[nH]c2ccccc12)NC(=O)Cc1c[nH]c2ccccc12`?
Apaf1 inhib: -0.8; Exocytosis inh: 65.6*; iPSC survival up: 0.7; MPTP block: -0.4; UBC13 polyUb: 6.9; MIN6 prolif: -1.5; Granule exo CP1: -11.7
